Measured values published in ChEMBL document CHEMBL4152211, “Discovery of novel Methylsulfonyl phenyl derivatives as potent human Cyclooxygenase-2 inhibitors with effective anticonvulsant action: Design, synthesis, in-silico, in-vitro and in-vivo evaluation” (Eur J Med Chem, 2018).
Calls of active or inactive are those of the source. The rule behind the calls is not given here.

Assays:
[1] = biological target: T1, Prostaglandin G/H synthase 1 (Ovis aries) (UniProt P05979); experiment: Inhibition of ovine COX1 at 10 uM using arachidonic acid as substrate preincubated for 5 mins followed by substrate addition and measured after 2 mins by ADPH probe-based fluorescence assay relative to control
T1 sequence (whole entry): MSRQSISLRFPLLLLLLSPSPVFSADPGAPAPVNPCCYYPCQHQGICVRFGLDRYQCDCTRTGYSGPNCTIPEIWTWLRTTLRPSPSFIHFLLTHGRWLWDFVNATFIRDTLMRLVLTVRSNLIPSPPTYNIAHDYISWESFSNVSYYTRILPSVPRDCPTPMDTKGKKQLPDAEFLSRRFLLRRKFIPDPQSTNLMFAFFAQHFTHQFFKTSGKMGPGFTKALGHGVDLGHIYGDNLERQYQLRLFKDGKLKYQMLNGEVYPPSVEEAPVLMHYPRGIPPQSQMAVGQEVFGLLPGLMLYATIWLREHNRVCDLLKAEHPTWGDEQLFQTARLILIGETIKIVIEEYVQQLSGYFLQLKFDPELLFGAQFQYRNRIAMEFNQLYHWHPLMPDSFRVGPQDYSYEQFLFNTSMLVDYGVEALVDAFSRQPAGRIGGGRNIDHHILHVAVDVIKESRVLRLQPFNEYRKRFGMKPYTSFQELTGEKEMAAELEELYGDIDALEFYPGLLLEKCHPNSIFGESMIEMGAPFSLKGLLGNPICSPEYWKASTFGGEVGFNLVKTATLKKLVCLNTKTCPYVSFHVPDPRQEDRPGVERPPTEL
Summary of the method: (§1)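 Kit assay in 100 mM Tris-HCl pH 8.0. Enzyme, heme and inhibitor (DMSO stocks) are incubated 5 min at room temperature. ADPH is added, then arachidonic acid starts the reaction. After 2 min, fluorescence is read at ex 535/em 590 nm. Percent inhibition is taken versus the 100% activity well, background wells included. IC50 is derived from percentage inhibition, mean of three independent experiments.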

[2] = biological target: T2, Prostaglandin G/H synthase 2 (Homo sapiens) (UniProt P35354); experiment: Inhibition of human recombinant COX2 at 10 uM using arachidonic acid as substrate preincubated for 5 mins followed by substrate addition and measured after 2 mins by ADPH probe-based fluorescence assay relative to control; summary of the method: as §1
T2 sequence (whole entry): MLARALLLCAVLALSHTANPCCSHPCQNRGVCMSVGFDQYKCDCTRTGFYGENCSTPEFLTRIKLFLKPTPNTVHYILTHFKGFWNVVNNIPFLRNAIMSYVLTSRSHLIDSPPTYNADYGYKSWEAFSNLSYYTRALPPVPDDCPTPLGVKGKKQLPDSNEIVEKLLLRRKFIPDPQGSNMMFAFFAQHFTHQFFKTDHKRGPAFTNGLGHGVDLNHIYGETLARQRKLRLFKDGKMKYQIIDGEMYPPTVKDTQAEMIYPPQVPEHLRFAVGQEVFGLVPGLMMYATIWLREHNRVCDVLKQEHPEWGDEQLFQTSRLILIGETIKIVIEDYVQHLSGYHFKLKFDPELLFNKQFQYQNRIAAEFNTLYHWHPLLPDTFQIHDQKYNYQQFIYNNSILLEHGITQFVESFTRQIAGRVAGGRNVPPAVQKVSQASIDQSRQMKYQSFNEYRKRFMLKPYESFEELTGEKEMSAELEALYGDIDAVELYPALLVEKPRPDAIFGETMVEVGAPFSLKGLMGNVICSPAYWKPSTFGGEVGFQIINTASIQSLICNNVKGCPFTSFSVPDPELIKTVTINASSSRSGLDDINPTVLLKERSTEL

[3] = biological target: T3, Prostaglandin G/H synthase 2 (Homo sapiens, UniProt P35354); experiment: Inhibition of human recombinant COX2 using arachidonic acid as substrate preincubated for 5 mins followed by substrate addition and measured after 2 mins by ADPH probe-based fluorescence assay; summary of the method: as §1
T3 sequence (P35354 whole entry): T2 sequence (whole entry)

Mus musculus [4] = experiment: Anticonvulsant activity in Swiss albino mouse assessed as protection against subcutaneous pentylenetetrazole-induced seizures at 30 mg/kg, ip administered 0.5 hrs prior to PTZ challenge and measured after 30 mins; type: functional
Summary of the method: (§2)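 Male Swiss Albino mice (25–30 g), 6 per group, dosed i.p. with drugs in sterile saline, then challenged with PTZ 85 mg/kg s.c. (CD97), given at 10 ml/kg, 0.5 h or 4 h later. Each animal is observed singly for seizures. Protection is scored as protected/total animals.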

Mus musculus [5] = experiment: Anticonvulsant activity in Swiss albino mouse assessed as protection against subcutaneous pentylenetetrazole-induced seizures at 100 mg/kg, ip administered 0.5 hrs prior to PTZ challenge and measured after 30 mins; type: functional; summary of the method: as §2
Mus musculus [6] = experiment: Anticonvulsant activity in Swiss albino mouse assessed as protection against subcutaneous pentylenetetrazole-induced seizures at 300 mg/kg, ip administered 0.5 hrs prior to PTZ challenge and measured after 30 mins; type: functional; summary of the method: as §2
Mus musculus [7] = experiment: Anticonvulsant activity in Swiss albino mouse assessed as protection against subcutaneous pentylenetetrazole-induced seizures at 30 mg/kg, ip administered 4 hrs prior to PTZ challenge and measured after 30 mins; type: functional; summary of the method: as §2
Mus musculus [8] = experiment: Anticonvulsant activity in Swiss albino mouse assessed as protection against subcutaneous pentylenetetrazole-induced seizures at 100 mg/kg, ip administered 4 hrs prior to PTZ challenge and measured after 30 mins; type: functional; summary of the method: as §2
Mus musculus [9] = experiment: Anticonvulsant activity in Swiss albino mouse assessed as protection against subcutaneous pentylenetetrazole-induced seizures at 300 mg/kg, ip administered 4 hrs prior to PTZ challenge and measured after 30 mins; type: functional; summary of the method: as §2
Mus musculus [10] = experiment: Anticonvulsant activity in Swiss albino mouse assessed as protection against subcutaneous pentylenetetrazole-induced seizures at 1 mg/kg, ip administered 0.5 hrs prior to PTZ challenge and measured after 30 mins; type: functional; summary of the method: as §2
Mus musculus [11] = experiment: Anticonvulsant activity in Swiss albino mouse assessed as protection against subcutaneous pentylenetetrazole-induced seizures at 5 mg/kg, ip administered 0.5 hrs prior to PTZ challenge and measured after 30 mins; type: functional; summary of the method: as §2
Mus musculus [12] = experiment: Anticonvulsant activity in Swiss albino mouse assessed as protection against subcutaneous pentylenetetrazole-induced seizures at 10 mg/kg, ip administered 0.5 hrs prior to PTZ challenge and measured after 30 mins; type: functional; summary of the method: as §2
Mus musculus [13] = experiment: Anticonvulsant activity in Swiss albino mouse assessed as protection against subcutaneous pentylenetetrazole-induced seizures at 1 mg/kg, ip administered 4 hrs prior to PTZ challenge and measured after 30 mins; type: functional; summary of the method: as §2
Mus musculus [14] = experiment: Anticonvulsant activity in Swiss albino mouse assessed as protection against subcutaneous pentylenetetrazole-induced seizures at 5 mg/kg, ip administered 4 hrs prior to PTZ challenge and measured after 30 mins; type: functional; summary of the method: as §2
Mus musculus [15] = experiment: Anticonvulsant activity in Swiss albino mouse assessed as protection against subcutaneous pentylenetetrazole-induced seizures at 10 mg/kg, ip administered 4 hrs prior to PTZ challenge and measured after 30 mins; type: functional; summary of the method: as §2
Rattus norvegicus = experiment: Antiepileptic activity in rat model of PTZ-induced epileptiogenesis kindling model assessed as decrease of seizure severity at 5 mg/kg, ip measured up to 28 days; type: functional, organism-based
Summary of the method: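 Adult male Wistar rats receive PTZ 40 mg/kg i.p. on alternate days for 28 days plus daily i.p. treatment. After each PTZ injection, rats are observed singly for 45 min and scored on the revised Racine scale (stages to 6). Group mean score per week, ±S.D. Statistics are repeated-measures ANOVA with Tukey's test.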

Row | SMILES | inhibition [1] | inhibition [2] [%] | IC50 [3] [µM] | other results
1 | CS(=O)(=O)c1ccc(NC(=O)NNC(=S)Nc2c(F)cccc2F)cc1 | inactive | 62 | 6.42 | 
2 | CS(=O)(=O)c1ccc(NC(=O)NNC(=S)NCCc2ccccc2)cc1 | inactive | 22 |  | 
3 | COc1ccc(NC(=S)NNC(=O)Nc2ccc(S(C)(=O)=O)cc2)cc1 | inactive | 62 | 7.15 | 
4 | CS(=O)(=O)c1ccc(NC(=O)NNC(=S)Nc2ccc(F)cc2)cc1 | inactive | 54 | 12.5 | 
5 | CS(=O)(=O)c1ccc(NC(=O)NNC(=S)Nc2cccc(Cl)c2Cl)cc1 | inactive | 46 |  | 
6 | CCNC(=S)NNC(=O)Nc1ccc(S(C)(=O)=O)cc1 | inactive | 32 |  | 
7 | Cc1cccc(C)c1NC(=S)NNC(=O)Nc1ccc(S(C)(=O)=O)cc1 | inactive | 64 | 3.14 | Activity (Mus musculus [4]): 17%; Activity (Mus musculus [5]): 33%; Activity (Mus musculus [6]): 33%; Activity (Mus musculus [7]): 17%; Activity (Mus musculus [8]): 33%; Activity (Mus musculus [9]): 50%
8 | CCCC(CCC)C(=O)[O-].[Na+] [VALPROATE SODIUM] |  |  |  | Activity (Mus musculus [6]): 100%; Activity (Mus musculus [9]): 50%
9 | CS(=O)(=O)c1ccc(NC(=O)NNC(=S)Nc2ccc(Cl)cc2)cc1 | inactive | 70 | 5.32 | 
10 | Cc1ccc(-c2ncc(Cl)cc2-c2ccc(S(C)(=O)=O)cc2)cn1 [ETORICOXIB] |  |  |  | Activity (Mus musculus [10]): 50%; Activity (Mus musculus [11]): 67%; Activity (Mus musculus [12]): 50%; Activity (Mus musculus [13]): 50%; Activity (Mus musculus [14]): 67%; Activity (Mus musculus [15]): 50%; Activity (Rattus norvegicus): Active
11 | CS(=O)(=O)c1ccc(NC(=O)NNC(=S)Nc2ccccc2)cc1 | inactive | 50 | 12.8 | 
12 | CS(=O)(=O)c1ccc(NC(=O)NNC(=S)NCc2ccccc2)cc1 | inactive | 21 |  | 
